The source of these data is ChEMBL document CHEMBL1149082, “Discovery of novel thieno[2,3-d]pyrimidin-4-yl hydrazone-based inhibitors of Cyclin D1-CDK4: synthesis, biological evaluation, and structure-activity relationships” (Bioorg Med Chem Lett, 2009).

Series [1] deals with T1, Cyclin-dependent kinase 4 (Homo sapiens, UniProt P11802). The series is described as follows: Inhibition of CDK4-mediated retinoblastoma protein phosphorylation up to 20 ug/mL by dose-response curve analysis.
Series [2] deals with T1, Cyclin-dependent kinase 4. The series is described as follows: Inhibition of CDK4-mediated retinoblastoma protein phosphorylation by dose-response curve analysis. Put shortly:
(§1)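 Kinase assay read as Rb phosphorylation by cyclin D1-CDK4 or cyclin E-CDK2. IC50 is the concentration (μg/mL) giving 50% inhibition of Rb phosphorylation, read from the dose-response curve. Values are means of at least two determinations.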

Series [3] deals with Cyclin-dependent kinase 2 (Homo sapiens, UniProt P24941). The series is described as follows: Inhibition of CDK2-mediated retinoblastoma protein phosphorylation by dose-response curve analysis. The gist of the method:
as §1

The subject of series [4] is HCT-116. Description: Antiproliferative activity against human HCT116 cells by dose-response curve analysis. The format is functional, cell-based. The gist of the method:
(§2)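 Cell growth inhibition measured from dose-response curves at ten concentrations. IC50 is the concentration giving 50% growth inhibition, read from these curves.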

The subject of series [5] is PC-6. Description: Antiproliferative activity against human PC6 cells by dose-response curve analysis. The format is functional, cell-based. Put shortly:
as §2

Series [6] addresses T1, Cyclin-dependent kinase 4. Description: Inhibition of CDK4-mediated retinoblastoma protein phosphorylation up to 20 ug/mL by dose-response curve analysis. Put shortly: as §1
Series [7] concerns WiDr. Description: Antiproliferative activity against human WiDr cells by MTT assay. The format is functional, cell-based. The gist of the method:
as §2
In general terms: Tetrazolium dyes change colour on reduction, which living cells bring about.

The nature of series [8]: Aqueous solubility in water. The format is physicochemical.
The subject of series [9] is MDA-MB-468. The series is described as follows: Antiproliferative activity against human MDA-MB-468 cells by MTT assay. The series is classed as functional, cell-based. Put shortly:
as §2

Series [10] deals with HCT-116. The series is described as follows: Cell cycle arrest in human HCT116 cells assessed as increase in accumulation at G1 phase after 16 hrs by FACS analysis. The format is functional, cell-based. The gist of the method: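 HCT116 cells exposed to test compound at various concentrations for 16 hr, then collected. DNA content measured by flow cytometry to assign G1, S and G2/M fractions.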
(A flow cytometer gives signals particle by particle.)

The test system of series [11] is DLD-1. The series is described as follows: Antiproliferative activity against human DLD1 cells by MTT assay. The series is classed as functional, cell-based. Put shortly: as §2
A short description of series [12]: Antiproliferative activity against mouse B16-BL6 cells by MTT assay. The format is functional, cell-based. The gist of the method: as §2
Series [13] relates to MKN-28. The series is described as follows: Antiproliferative activity against human MKN28 cells by MTT assay. The format is functional, cell-based. The gist of the method:
as §2

Series [14] deals with MDA-MB-231. Description: Antiproliferative activity against human MDA-MB-231 cells by MTT assay. The format is functional, cell-based. Put shortly: as §2
Series [15] has as its system HCT-116. Description: Antiproliferative activity against docetaxal-resistant human HCT116 cells by MTT assay. The series is classed as functional, cell-based. The gist of the method:
as §2

Series [16] has as its system P388. The series is described as follows: Antiproliferative activity against mouse P388 cells by MTT assay. The series is classed as functional, cell-based. Put shortly:
as §2

In series [17] the test system is HCT-116. Description: Antiproliferative activity against SN2-3-resistant human HCT116 cells by MTT assay. The series is classed as functional, cell-based. The gist of the method:
as §2

Values after ≈ are worked out from the molar mass of the structure shown. Active and inactive are the calls of the source. The calls are words filed in the database; no cut-off is given here.

By IC50 is commonly meant the concentration needed to halve the response being measured. A lower IC50 goes with higher potency. `C(=N/Nc1ncnc2sc(Cc3ccccc3)cc12)/c1cccs1`: the result in series [1] was inactive. Also, the values for the IC50 in [2] and in series [3] were greater than 57100 nM and 18.5 µM, respectively.
As for `CCc1cc2c(N/N=C\c3cccs3)nc(C)nc2s1`, the IC50 in [2] was greater than 66100 nM; in series [3] it was greater than 66.1 µM.
With `CC(C)(C)c1cc2c(N/N=C\c3cccc(CO)n3)ncnc2s1`, the IC50 in series [2] is 1030 nM; in series [4], 0.039 µg/mL (≈ 0.114 µM); in [5], 0.034 µg/mL (≈ 0.0996 µM); in series [3] it was 6.15 µM.
For the compound `CCc1cc2c(N/N=C\c3cccs3)nc(-c3ccccc3)nc2s1`, the IC50 is greater than 54900 nM in [2] and greater than 54.9 µM in [3].
For the compound `CC(C)c1cc2c(N/N=C\c3ccco3)ncnc2s1`, the values for the IC50 in series [2], in series [5] and in series [3] were 1360 nM, 3.78 µg/mL (≈ 13.2 µM) and 1.92 µM, respectively.
Regarding `C/C(=N/Nc1ncnc2sc(C(C)C)cc12)c1cccs1`, the 50% inhibitory concentration (IC50) in series [2] was 8850 nM; in [3], 28.1 µM.
On the same counts, the results for `CC(C)(C)c1cc2c(N/N=C\c3cccs3)ncnc2s1` are 379 nM and 1.77 µM.
In the case of `Cc1ccc(/C=N\Nc2ncnc3sc(C(C)(C)C)cc23)nc1`, the IC50 in [2] is 2700 nM; in series [4] it was 0.02 µg/mL (≈ 0.0615 µM); in series [5], 0.009 µg/mL (≈ 0.0277 µM); in series [3], 36.9 µM.
Take `CC(C)c1cc2c(-n3ccc(-c4cccs4)n3)ncnc2s1`: the IC50 is greater than 61300 nM in series [2] and greater than 61.3 µM in [3]. Further, the result in series [6] was inactive.
As to `CC(C)(C)c1cc2c(N/N=C\c3cccc(CN)n3)ncnc2s1`, the 50% inhibitory concentration (IC50) in series [2] is 1730 nM; in series [4], 0.059 µg/mL (≈ 0.173 µM); in series [5], 0.036 µg/mL (≈ 0.106 µM); in [3], 10.6 µM.
In the same order, the values of `CCc1cc2c(N/N=C\C(C)(C)C)ncnc2s1` are 16800 nM, 1.66 µg/mL (≈ 6.33 µM), 1.55 µg/mL (≈ 5.91 µM) and 14.5 µM.
By solubility is commonly meant how much of the substance goes into solution per volume. Take `CN(C)Cc1cccc(/C=N\Nc2ncnc3sc(C(C)(C)C)cc23)n1`: the 50% inhibitory concentration (IC50) is 0.889 µg/mL (≈ 2.41 µM) in series [7]; 0.315 µg/mL (≈ 0.855 µM) in series [9]; 0.506 µg/mL (≈ 1.37 µM) in series [11]; 152 nM in series [2]; 0.429 µg/mL (≈ 1.16 µM) in [4]; 1.09 µg/mL (≈ 2.96 µM) in series [12]. Further, the IC50 in [5] was 0.381 µg/mL (≈ 1.03 µM); in series [3], 3.8 µM; in series [13], 1.39 µg/mL (≈ 3.77 µM); in [14], 0.919 µg/mL (≈ 2.49 µM); in [15] it was 0.973 µg/mL (≈ 2.64 µM); in series [16], 0.37 µg/mL (≈ 1 µM). In series [17], this compound gave a half-maximal inhibitory concentration (IC50) of 0.755 µg/mL (≈ 2.05 µM). The compound further registered a solubility in series [8] of 44 µg/mL (≈ 119 µM). In series [10], the Activity result is “Dose-dependent effect”.
For `Cc1csc2ncnc(N/N=C\c3cccs3)c12`, the half-inhibitory concentration (IC50) in series [2] was greater than 72900 nM; in series [3], greater than 72.9 µM.
In the case of `CCc1c(C)sc2ncnc(N/N=C\c3cccs3)c12`, the IC50 in series [2] was 52900 nM; in series [3] it was 39.7 µM.
